Reference: ChEMBL document CHEMBL3526048, “In vitro metabolism of rivoglitazone, a novel peroxisome proliferator-activated receptor γ agonist, in rat, monkey, and human liver microsomes and freshly isolated hepatocytes” (Drug Metab Dispos, 2011)

How the values were obtained:
Cytochrome P450 3A4 [1] = biological target: T1, Cytochrome P450 3A4 (Homo sapiens, UniProt P08684); test: (§1) Activity of human CYP3A4 expressed in microsomes isolated from baculovirus infected insect cell assessed as enzyme-mediated compound formation treated with [14C]-rivoglitazone at 20 uM after 2 hrs by radio-HPLC/LC-MS/MS analysis in presence of NADPH-generating system; type: ADME
T1 sequence (P08684 whole entry): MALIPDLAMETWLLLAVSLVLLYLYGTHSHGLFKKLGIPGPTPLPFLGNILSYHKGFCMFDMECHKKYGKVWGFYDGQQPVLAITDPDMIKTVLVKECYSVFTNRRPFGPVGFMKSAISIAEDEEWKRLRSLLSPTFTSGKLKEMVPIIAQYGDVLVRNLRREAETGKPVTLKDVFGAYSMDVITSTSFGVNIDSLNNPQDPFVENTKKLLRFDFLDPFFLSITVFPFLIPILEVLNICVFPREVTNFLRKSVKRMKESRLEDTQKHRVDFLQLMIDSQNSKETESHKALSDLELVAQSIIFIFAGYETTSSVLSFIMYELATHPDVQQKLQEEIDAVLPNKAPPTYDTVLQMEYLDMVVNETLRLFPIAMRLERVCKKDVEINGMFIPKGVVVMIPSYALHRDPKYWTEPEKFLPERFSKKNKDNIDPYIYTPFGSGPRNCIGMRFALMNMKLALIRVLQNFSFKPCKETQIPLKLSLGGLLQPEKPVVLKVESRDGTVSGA
Procedure, shortened: (§2)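 Baculovirus-insect-cell microsomes expressing the human CYP (1 mg/ml protein) were incubated with [14C]rivoglitazone (20 μM) in 50 mM potassium phosphate (pH 7.4) or 100 mM Tris-HCl (pH 7.5) with an NADPH-generating system (2 mM NADP+, 20 mM glucose 6-phosphate, 2 units/ml G6PDH, 10 mM MgCl2) for 2 h at 37°C. Insect-cell control supersomes served as the control. Reactions were stopped with acetonitrile, and the concentrated supernatants were analysed by radio-HPLC, LC-MS and LC-MS/MS.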

[2] = Drug level in cynomolgus monkey liver microsomes treated with [14C]-rivoglitazone at 20 uM after 2 to 4 hrs by radio-HPLC/LC-MS/MS analysis in presence of UDPGA, UDPGA/SAM and NADPH-generating system; type: ADME, Macaca fascicularis
[3] = biological target: T2, UDP-glucuronosyltransferase 1A3 (Homo sapiens, UniProt P35503); test: Activity of human UGT1A3 expressed in microsomes isolated from baculovirus infected insect cell assessed as enzyme-mediated 3-(4-((6-methoxy-1-methyl-1H-benzo[d]imidazol-2-yl)methoxy)phenyl)-2-(methylsulfinyl)propanamide formation at 20 uM after 4 hrs by radio-HPLC/LC-MS/MS analysis in presence of NADPH-generating system/SAM; type: ADME
T2 sequence (P35503 whole entry): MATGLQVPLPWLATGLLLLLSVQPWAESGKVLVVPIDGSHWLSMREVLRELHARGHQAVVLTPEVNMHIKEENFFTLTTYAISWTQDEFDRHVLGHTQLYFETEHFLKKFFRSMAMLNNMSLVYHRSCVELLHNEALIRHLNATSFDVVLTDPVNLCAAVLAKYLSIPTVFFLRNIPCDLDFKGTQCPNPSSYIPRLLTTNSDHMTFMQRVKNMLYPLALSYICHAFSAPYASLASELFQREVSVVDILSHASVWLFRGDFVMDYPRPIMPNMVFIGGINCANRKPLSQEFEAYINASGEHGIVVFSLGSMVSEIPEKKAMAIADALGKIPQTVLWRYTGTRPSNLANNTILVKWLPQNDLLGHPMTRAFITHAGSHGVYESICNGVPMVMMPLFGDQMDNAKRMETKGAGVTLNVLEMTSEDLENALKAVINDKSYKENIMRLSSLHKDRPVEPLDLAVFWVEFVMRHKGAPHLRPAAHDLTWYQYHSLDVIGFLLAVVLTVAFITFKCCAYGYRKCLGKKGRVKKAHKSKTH

Liver microsome [4] = test: Drug metabolism in Sprague-Dawley rat liver microsomes assessed as formation of 2-amino-3-((1-carboxy-2-(4-((6-methoxy-1-methyl-1H-benzo[d]imidazol-2-yl)methoxy)phenyl)ethyl)disulfanyl)propanoic acid at 20 uM by radio-HPLC/LC-MS/MS analysis; type: ADME
Cytochrome P450 3A4 [5] = biological target: T1, Cytochrome P450 3A4; test: as §1, with “2-mercapto-3-(4-((6-methoxy-1-methyl-1H-benzo[d]imidazol-2-yl)methoxy)phenyl)propanoic acid” for “compound”, “formation” for “formation treated with [14C]-rivoglitazone”; type: ADME; procedure, shortened: as §2
Cytochrome P450 2C9 = Cytochrome P450 2C9 (Homo sapiens, UniProt P11712); test: Activity of human CYP2C9 expressed in microsomes isolated from baculovirus infected insect cell assessed as enzyme-mediated 3-(4-((6-methoxy-1-methyl-1H-benzo[d]imidazol-2-yl)methoxy)phenyl)-2-(methylthio)propanamide formation at 20 uM after 2 hrs by radio-HPLC/LC-MS/MS analysis in presence of NADPH-generating system/SAM; type: ADME
Sequence of Cytochrome P450 2C9 (P11712 whole entry): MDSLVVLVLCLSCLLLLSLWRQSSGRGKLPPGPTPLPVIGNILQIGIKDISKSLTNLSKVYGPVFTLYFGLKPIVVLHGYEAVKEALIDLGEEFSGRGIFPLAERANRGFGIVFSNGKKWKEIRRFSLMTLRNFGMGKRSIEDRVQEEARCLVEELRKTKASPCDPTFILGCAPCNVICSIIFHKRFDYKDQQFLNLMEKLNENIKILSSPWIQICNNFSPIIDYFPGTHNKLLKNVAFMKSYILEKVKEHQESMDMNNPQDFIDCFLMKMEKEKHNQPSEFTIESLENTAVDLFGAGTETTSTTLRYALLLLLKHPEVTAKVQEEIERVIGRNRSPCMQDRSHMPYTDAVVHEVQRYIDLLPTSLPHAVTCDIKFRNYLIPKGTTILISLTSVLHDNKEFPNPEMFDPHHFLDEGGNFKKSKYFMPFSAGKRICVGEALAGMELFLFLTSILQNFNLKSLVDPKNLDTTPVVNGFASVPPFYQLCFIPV

Liver microsome [6] = test: Drug metabolism in Sprague-Dawley rat liver microsomes assessed as formation of (2S,3S,4S,5R,6R)-3,4,5-trihydroxy-6-(5-(4-((6-methoxy-1-methyl-1H-benzo[d]imidazol-2-yl)methoxy)benzyl)-2,4-dioxothiazolidin-3-yl)tetrahydro-2H-pyran-2-carboxylic acid at 20 uM after 4 hrs by radio-HPLC/LC-MS/MS analysis in presence of UDPGA and UDPGA/SAM; type: ADME
Plasma = test: Drug metabolism in po dosed monkey plasma assessed as formation of 5-(4-((6-methoxy-1H-benzo[d]imidazol-2-yl)methoxy)benzyl)thiazolidine-2,4-dione; type: ADME, organism-based, Macaca mulatta; conditions: rhesus monkey, in vivo
Liver microsome [7] = test: Drug metabolism in human liver microsomes assessed as formation of 3-(4-((6-methoxy-1-methyl-1H-benzo[d]imidazol-2-yl)methoxy)phenyl)-2-(methylthio)propanamide at 20 uM after 2 hrs by radio-HPLC/LC-MS/MS analysis in presence of NADPH-generating system/SAM; type: ADME
[8] = Drug metabolism in monkey hepatocytes assessed as formation of (2S,3S,4S,5R,6R)-6-((1-carboxy-2-(4-((6-methoxy-1-methyl-1H-benzo[d]imidazol-2-yl)methoxy)phenyl)ethylthio)carbonylamino)-3,4,5-trihydroxytetrahydro-2H-pyran-2-carboxylic acid at 30 uM after 3 hrs by radio-HPLC/LC-MS/MS analysis in presence of UDPGA and UDPGA/SAM; conditions: cynomolgus monkey
[9] = Drug metabolism in monkey hepatocytes assessed as formation of 2-amino-3-((1-carboxy-2-(4-((6-methoxy-1-methyl-1H-benzo[d]imidazol-2-yl)methoxy)phenyl)ethyl)disulfanyl)propanoic acid at 30 uM after 3 hrs by radio-HPLC/LC-MS/MS analysis; conditions: cynomolgus monkey
Cytochrome P450 3A5 = Cytochrome P450 3A5 (Homo sapiens, UniProt P20815); test: Activity of human CYP3A5 expressed in microsomes isolated from baculovirus infected insect cell assessed as enzyme-mediated (2S,3S,4S,5R,6R)-3,4,5-trihydroxy-6-(5-(4-((6-methoxy-1-methyl-1H-benzo[d]imidazol-2-yl)methoxy)benzyl)-2,4-dioxothiazolidin-3-yl)tetrahydro-2H-pyran-2-carboxylic acid formation at 20 uM after 2 hrs by radio-HPLC/LC-MS/MS analysis in presence of UDPGA and UDPGA/SAM; type: ADME
Sequence of Cytochrome P450 3A5 (P20815 whole entry): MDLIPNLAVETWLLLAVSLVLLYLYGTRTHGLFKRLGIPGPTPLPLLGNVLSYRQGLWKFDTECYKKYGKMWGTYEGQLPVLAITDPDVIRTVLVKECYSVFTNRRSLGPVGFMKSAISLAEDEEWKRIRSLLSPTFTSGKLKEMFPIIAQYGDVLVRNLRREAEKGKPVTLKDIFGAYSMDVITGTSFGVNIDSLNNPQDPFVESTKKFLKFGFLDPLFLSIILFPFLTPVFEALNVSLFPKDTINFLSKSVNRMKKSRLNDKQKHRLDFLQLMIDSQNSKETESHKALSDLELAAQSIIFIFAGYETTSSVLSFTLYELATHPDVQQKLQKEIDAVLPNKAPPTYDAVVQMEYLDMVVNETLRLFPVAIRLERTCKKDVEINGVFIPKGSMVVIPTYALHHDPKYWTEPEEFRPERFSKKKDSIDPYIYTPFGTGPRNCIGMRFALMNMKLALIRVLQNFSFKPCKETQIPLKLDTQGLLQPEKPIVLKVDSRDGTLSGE

[10] = Drug metabolism in cynomolgus monkey liver microsomes assessed as formation of 3-(4-((6-methoxy-1-methyl-1H-benzo[d]imidazol-2-yl)methoxy)phenyl)-2-(methylthio)propanamide at 20 uM after 2 hrs by radio-HPLC/LC-MS/MS analysis in presence of NADPH-generating system/SAM; type: ADME, Macaca fascicularis
[11] = Drug metabolism in cynomolgus monkey liver microsomes assessed as formation of 2-((4-((2,4-dioxothiazolidin-5-yl)methyl)phenoxy)methyl)-1-methyl-1H-benzo[d]imidazol-6-yl hydrogen sulfate at 20 uM by radio-HPLC/LC-MS/MS analysis; type: ADME, Macaca fascicularis

COc1ccc2nc(COc3ccc(CC(S)C(=O)O)cc3)n(C)c2c1 (centres undefined)
Drug metabolism (Cytochrome P450 3A4 [1]): metabolite_detected
Drug metabolism [2]: metabolite_detected

COc1ccc2nc(COc3ccc(C[14CH]4SC(=O)NC4=O)cc3)n(C)c2c1.Cl (racemic)
Drug metabolism [3]: metabolite_not_detected
Drug metabolism (Liver microsome [4]): metabolite_not_detected
Drug metabolism (Cytochrome P450 3A4 [5]): metabolite_detected
Drug metabolism (Cytochrome P450 2C9): metabolite_not_detected
Drug metabolism (Liver microsome [6]): metabolite_detected
Drug metabolism (Plasma): metabolite_detected
Drug metabolism (Liver microsome [7]): metabolite_detected
Drug metabolism [8]: metabolite_detected
Drug metabolism [9]: metabolite_not_detected
Drug metabolism (Cytochrome P450 3A5): metabolite_not_detected
Drug metabolism [10]: metabolite_detected
Drug metabolism [11]: metabolite_not_detected
